The source of these data is paper PMC8399557 (Journal of medicinal chemistry, 2020).

Common to all, as to format: physicochemical
Data set [1] can be described thus: Solvolytic stability of difluoro-dioxaborinins by 19F NMR in water/DMSO. The following applies: for relative solvolytic stability (in words): comparison among Figure 2 / Table 1 compounds, 10% water/90% DMSO; for Stability (t1/2, h) 10% H2O/90% DMSO / Stability (t1/2, h) 90% H2O/10% DMSO: solvolysis half-life, 19F NMR, 25 °C; for Stability (t1/2, h) 10% H2O/90% DMSO: 10% H2O/90% DMSO (5.55 M H2O); for times more resistant to solvolysis than 1: in 50 M H2O; for Stability (t1/2, h) 90% H2O/10% DMSO: 90% H2O/10% DMSO (50 M H2O); for Fold increase in stability (90% to 10% H2O): solvolysis in 5.5 M H2O vs. 50 M H2O; for fold more rapid solvolysis than 5: determined in 5.55 M H2O. An outline of the steps:
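Test compound was held in 10% or 90% aqueous DMSO, with aqueous portions in 1X PBS (pH 7.4, 10 mM), and 19F NMR spectra were integrated over time. The fraction of 19F on the test compound was taken as its integral divided by the sum of all fluoride integrals. Fractions versus time were fitted to P = exp(−k*t), and half-lives were derived from k.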

The nature of a further data set: Optical properties. To be noted: for Abs (nm) / Em (nm) / Extinction Coefficient (cm^−1M^−1) / Stokes Shift (nm): in methanol; for Quantum yield (%, in Methanol): quinine bisulfate as the reference.
A short description of data set [2]: Water solubility judged by silica TLC with water as the mobile phase.

Structures are written as SMILES. Where only a bound is given, the exact number is not on record here.

With `CC1=CC(c2ccccc2)=[O+][B-](F)(F)O1` [Compound 14, 2,2-Difluoro-4-methyl-6-phenyl-2H-1λ^3,3,2λ^4-dioxaborinine], the “solvolysis half-life compared with F-18 nuclear decay half-life” value in data set [1] (Table 1 conditions) was greater than 110 min. Also, in data set [1], the “relative solvolytic stability (in words)” value is given as “least stable” and the “Stability (t1/2, h) 10% H2O/90% DMSO” value was found to be 4.46 ± 0.05 h. Moreover, in the data set “Optical properties”, the “Abs (nm)” value is 325 nm, the “Em (nm)” value came out at 328 nm, the “Extinction Coefficient (cm^−1M^−1)” value is on record as 19,800 cm^−1M^−1 and the “Stokes Shift (nm)” value turned out to be 3 nm.

Regarding `CC1=[O+][B-](F)(F)OC(C)=C1C` [Compound 2, 2,2-Difluoro-4,5,6-trimethyl-2H-1λ^3,3,2λ^4-dioxaborinine], in data set [1], the “times more resistant to solvolysis than 1” value (“times more resistant” for short) is given as 6.2 times; the “Stability (t1/2, h) 10% H2O/90% DMSO” value was 53.9 ± 1.1 h; the “Stability (t1/2, h) 90% H2O/10% DMSO” value was 17.1 ± 0.7 h; the “Fold increase in stability (90% to 10% H2O)” value is recorded as 3.2 fold. Further, in the data set “Optical properties”, the “Abs (nm)” value came to 303 nm, the “Em (nm)” value is 307 nm, the “Extinction Coefficient (cm^−1M^−1)” value is 12,200 cm^−1M^−1 and the “Stokes Shift (nm)” value is listed as 4 nm. In addition, in data set [2], the “water solubility (in words)” value is listed as “water solubility that allowed them to be resolved on silica TLC with water as the mobile phase”.

As to `COc1cc(/C=C/C2=CC(/C=C/c3ccc(OC(=O)CCN4C(=O)C=CC4=O)c(OC)c3)=[O+][B-](F)(F)O2)ccc1OC(=O)CCN1C(=O)C=CC1=O` [Compound 10, ((1E,1′E)-(2,2-difluoro-2H-1λ^3,3,2λ^4-dioxaborinine-4,6-diyl)bis(ethene-2,1-diyl))bis(2-methoxy-4,1-phenylene) bis(3-(2,5-dioxo-2,5-dihydro-1H-pyrrol-1-yl)propanoate)], in data set [1], the “fold more rapid solvolysis than 5” value is recorded as 24 fold and the “Stability (t1/2, h) 10% H2O/90% DMSO” value was 16.0 ± 0.2 h. In the data set “Optical properties”, the “Abs (nm)” value came to 434 nm, the “Em (nm)” value is recorded as 509 nm, the “Extinction Coefficient (cm^−1M^−1)” value was 54,000 cm^−1M^−1 and the “Stokes Shift (nm)” value is 75 nm. Further, the “Quantum yield (%, in Methanol)” value in the data set “Optical properties” stood at 3.1%.

For the compound `CC1=C2CCCCC2=[O+][B-](F)(F)O1` [Compound 15, 2,2-Difluoro-4-methyl-5,6,7,8-tetrahydro-2H-1λ^3,2λ^4-benzo[e][1,3,2]dioxaborinine], in data set [1], the “times more resistant” value came out at 2.5 times; the “Stability (t1/2, h) 10% H2O/90% DMSO” value was 33.7 ± 1.1 h; the “Stability (t1/2, h) 90% H2O/10% DMSO” value amounted to 6.75 ± 0.19 h; the “Fold increase in stability (90% to 10% H2O)” value turned out to be 5.0 fold. Further, in the data set “Optical properties”, the “Abs (nm)” value was 303 nm, the “Em (nm)” value was 307 nm, the “Extinction Coefficient (cm^−1M^−1)” value is given as 12,000 cm^−1M^−1 and the “Stokes Shift (nm)” value was determined as 4 nm. The “water solubility (in words)” value in data set [2] was “water solubility that allowed them to be resolved on silica TLC with water as the mobile phase”.

For `CC1=CC(C)=[O+][B-](F)(F)O1` [Compound 1, 2,2-Difluoro-4,6-dimethyl-2H-1λ^3,3,2λ^4-dioxaborinine], the “solvolysis in the absence of water” value in data set [1] (100% DMSO) is “not observed”. The “fraction decomposed at 110 min (one F-18 half-life) post i.v. injection” value in data set [1] (assuming the in vitro solvolysis rate translates in vivo) is given as 37%. Moreover, in data set [1], the “relative solvolytic stability (in words)” value was “second most rapid difluoro-dioxaborinin to undergo aqueous solvolysis”; the “Stability (t1/2, h) 10% H2O/90% DMSO” value was determined as 7.63 ± 0.18 h; the “Stability (t1/2, h) 90% H2O/10% DMSO” value turned out to be 2.73 ± 0.02 h; the “Fold increase in stability (90% to 10% H2O)” value is 2.8 fold. For the same compound, in the data set “Optical properties”, the “Abs (nm)” value was found to be 279 nm, the “Em (nm)” value was found to be 305 nm, the “Extinction Coefficient (cm^−1M^−1)” value is recorded as 9,180 cm^−1M^−1 and the “Stokes Shift (nm)” value stood at 26 nm. In addition, the “water solubility (in words)” value in data set [2] is reported as “water solubility that allowed them to be resolved on silica TLC with water as the mobile phase”.

Turning to `CCC1=C(C)O[B-](F)(F)[O+]=C1C` [Compound 3, 5-Ethyl-2,2-difluoro-4,6-dimethyl-2H-1λ^3,3,2λ^4-dioxaborinine], in data set [1], the “times more resistant” value came out at 5.6 times; the “Stability (t1/2, h) 10% H2O/90% DMSO” value was found to be 53.9 ± 1.5 h; the “Stability (t1/2, h) 90% H2O/10% DMSO” value turned out to be 15.2 ± 0.5 h; the “Fold increase in stability (90% to 10% H2O)” value was determined as 3.5 fold. Besides, in the data set “Optical properties”, the “Abs (nm)” value is listed as 303 nm, the “Em (nm)” value was 306 nm, the “Extinction Coefficient (cm^−1M^−1)” value is recorded as 12,000 cm^−1M^−1 and the “Stokes Shift (nm)” value is listed as 3 nm. Besides, the “water solubility (in words)” value in data set [2] is recorded as “water solubility that allowed them to be resolved on silica TLC with water as the mobile phase”.

For `COc1cc(/C=C/C2=CC(/C=C/c3ccc(OC(=O)c4c(F)cc(F)cc4F)c(OC)c3)=[O+][B-](F)(F)O2)ccc1OC(=O)c1c(F)cc(F)cc1F` [Compound 9, ((1E,1′E)-(2,2-difluoro-2H-1λ^3,3,2λ^4-dioxaborinine-4,6-diyl)bis(ethene-2,1-diyl))bis(2-methoxy-4,1-phenylene) bis(2,4,6-trifluorobenzoate)], in data set [1], the “fold more rapid solvolysis than 5” value turned out to be 33 fold and the “Stability (t1/2, h) 10% H2O/90% DMSO” value was determined as 11.9 ± 0.4 h. Also, in “Optical properties”, the “Abs (nm)” value amounted to 430 nm, the “Em (nm)” value is reported as 512 nm, the “Extinction Coefficient (cm^−1M^−1)” value was 50,800 cm^−1M^−1 and the “Stokes Shift (nm)” value was found to be 82 nm. Also, in “Optical properties”, the “Quantum yield (%, in Methanol)” value was 3.0%.

As for `CCOC(=O)CCC1=C(C)O[B-](F)(F)[O+]=C1C` [Compound 6, Ethyl 3-(2,2-difluoro-4,6-dimethyl-2H-1λ^3,3,2λ^4-dioxaborinin-5-yl)propanoate], in data set [1], the “times more resistant” value is recorded as 1.9 times; the “Stability (t1/2, h) 10% H2O/90% DMSO” value is on record as 24.6 ± 0.5 h; the “Stability (t1/2, h) 90% H2O/10% DMSO” value amounted to 5.19 ± 0.15 h; the “Fold increase in stability (90% to 10% H2O)” value came to 4.7 fold. For the same compound, in the data set “Optical properties”, the “Abs (nm)” value is 301 nm, the “Em (nm)” value was determined as 307 nm, the “Extinction Coefficient (cm^−1M^−1)” value is listed as 12,600 cm^−1M^−1 and the “Stokes Shift (nm)” value was 6 nm. In addition, the “water solubility (in words)” value in data set [2] is “water solubility that allowed them to be resolved on silica TLC with water as the mobile phase”.
